According to ChEMBL document CHEMBL2146407, “Development of erlotinib derivatives as CIP2A-ablating agents independent of EGFR activity” (Bioorg Med Chem, 2012):
The source made the active and inactive calls. The calls are words filed in the database; no cut-off is given here.

Assays:
[1] = system: SK-HEP1; assay: Cytotoxicity against human SKHEP1 cells assessed as growth inhibition after 48 hrs by MTT assay; type: functional, cell-based; details: SK-HEP1, 48 h
In short: (§1)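 MTT read-out in SK-Hep-1 cells kept in DMEM with 10% FBS, penicillin/streptomycin and amphotericin B at 37 °C under 5% CO2. Reduced dye solubilized in DMSO and absorbance read at 570 nm. The concentration giving 50% growth inhibition was interpolated from dose–response curves.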

[2] = system: SK-HEP1; assay: Inhibition of CIP2A expression in human SKHEP1 cells at 20 uM after 24 hrs by Western blot analysis; type: functional, cell-based
In short: (§2)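 SK-Hep-1 cells (3 × 10^5 per 60 mm dish) were treated 24 h, in the primary screen at 20 μM. Lysates were loaded at 40 μg per lane and blotted for CIP2A against actin.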

[3] = molecular target: T1, Epidermal growth factor receptor (Homo sapiens, UniProt P00533); assay: Inhibition of EGFR phosphorylation in human PC9 cells after 24 hrs by Western blot analysis; type: cell-based, PC-9
[4] = system: SK-HEP1; assay: Cytotoxicity against human SKHEP1 cells assessed as cell death after 48 hrs by MTT assay; type: functional, cell-based; details: SK-HEP1, 48 h; in short: as §1
[5] = molecular target: Protein CIP2A (Homo sapiens) (UniProt Q8TCG1); assay: Inhibition of CIP2A-mediated PP2A-dependent AKT phosphorylation in human SKHEP1 cells at 5 uM after 30 hrs by Western blot analysis; type: cell-based; details: SK-HEP1
In short: (§3)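 SK-Hep-1 cells (3 × 10^5 per 60 mm dish) were exposed to 5 μM for 30 h. Lysates were loaded at 40 μg per lane and immunoblotted for CIP2A, phospho-Akt, PARP and actin.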

[6] = system: SK-HEP1; assay: Cytotoxicity against human SKHEP1 cells assessed as cell death after 24 hrs by MTT assay
[7] = molecular target: T1, Epidermal growth factor receptor; assay: Inhibition of EGFR phosphorylation in human PC9 cells at 2 uM after 24 hrs by Western blot analysis; type: cell-based; details: PC-9
In short: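 PC9 cells (3 × 10^5 per 60 mm dish), grown in DMEM with 10% FBS at 37 °C and 5% CO2, were treated 24 h at 2 μM. Lysates were loaded at 40 μg per lane and immunoblotted for EGFR phosphorylation.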

[8] = system: SK-HEP1; assay: Induction of apoptosis in human SKHEP1 cells assessed as accumulation at sub-G1 phase at 5 uM after 24 hrs by propidium iodide staining based flow cytometry; type: functional, cell-based
In short: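 SK-Hep-1 cells were treated 24 h at 5 μM, then trypsinized, pelleted, washed in PBS and stained with propidium iodide. Apoptotic cells were counted by flow cytometry as the sub-G1 fraction. Mean of n = 3 with SD; P <0.05 taken as significant.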

[9] = system: SK-HEP1; assay: Induction of apoptosis in human SKHEP1 cells assessed as DNA fragmentation at 5 uM after 24 hrs by ELISA; type: functional, cell-based
In short: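 DNA fragmentation was measured in SK-Hep-1 cells after 24 h of exposure, using a cell death ELISA kit.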

[10] = molecular target: Protein CIP2A (Homo sapiens) (UniProt Q8TCG1); assay: Inhibition of CIP2A in human SKHEP1 cells at 5 uM after 30 hrs by Western blot analysis; type: cell-based; details: SK-HEP1; in short: as §3
[11] = molecular target: Protein CIP2A (Homo sapiens) (UniProt Q8TCG1); assay: Inhibition of CIP2A-mediated PP2A-dependent AKT phosphorylation in human SKHEP1 cells at 5 uM after 30 hrs by Western blot analysis in presence of okadaic acid; type: cell-based; details: SK-HEP1
[12] = system: SK-HEP1; assay: Inhibition of CIP2A expression in human SKHEP1 cells after 24 hrs by Western blot analysis; type: functional, cell-based; in short: as §2
[13] = system: SK-HEP1; assay: Induction of apoptosis in human SKHEP1 cells assessed as increase in PARP cleavage at 5 uM after 30 hrs by Western blot analysis; type: functional, cell-based; in short: as §3

T1 sequence (P00533 whole entry): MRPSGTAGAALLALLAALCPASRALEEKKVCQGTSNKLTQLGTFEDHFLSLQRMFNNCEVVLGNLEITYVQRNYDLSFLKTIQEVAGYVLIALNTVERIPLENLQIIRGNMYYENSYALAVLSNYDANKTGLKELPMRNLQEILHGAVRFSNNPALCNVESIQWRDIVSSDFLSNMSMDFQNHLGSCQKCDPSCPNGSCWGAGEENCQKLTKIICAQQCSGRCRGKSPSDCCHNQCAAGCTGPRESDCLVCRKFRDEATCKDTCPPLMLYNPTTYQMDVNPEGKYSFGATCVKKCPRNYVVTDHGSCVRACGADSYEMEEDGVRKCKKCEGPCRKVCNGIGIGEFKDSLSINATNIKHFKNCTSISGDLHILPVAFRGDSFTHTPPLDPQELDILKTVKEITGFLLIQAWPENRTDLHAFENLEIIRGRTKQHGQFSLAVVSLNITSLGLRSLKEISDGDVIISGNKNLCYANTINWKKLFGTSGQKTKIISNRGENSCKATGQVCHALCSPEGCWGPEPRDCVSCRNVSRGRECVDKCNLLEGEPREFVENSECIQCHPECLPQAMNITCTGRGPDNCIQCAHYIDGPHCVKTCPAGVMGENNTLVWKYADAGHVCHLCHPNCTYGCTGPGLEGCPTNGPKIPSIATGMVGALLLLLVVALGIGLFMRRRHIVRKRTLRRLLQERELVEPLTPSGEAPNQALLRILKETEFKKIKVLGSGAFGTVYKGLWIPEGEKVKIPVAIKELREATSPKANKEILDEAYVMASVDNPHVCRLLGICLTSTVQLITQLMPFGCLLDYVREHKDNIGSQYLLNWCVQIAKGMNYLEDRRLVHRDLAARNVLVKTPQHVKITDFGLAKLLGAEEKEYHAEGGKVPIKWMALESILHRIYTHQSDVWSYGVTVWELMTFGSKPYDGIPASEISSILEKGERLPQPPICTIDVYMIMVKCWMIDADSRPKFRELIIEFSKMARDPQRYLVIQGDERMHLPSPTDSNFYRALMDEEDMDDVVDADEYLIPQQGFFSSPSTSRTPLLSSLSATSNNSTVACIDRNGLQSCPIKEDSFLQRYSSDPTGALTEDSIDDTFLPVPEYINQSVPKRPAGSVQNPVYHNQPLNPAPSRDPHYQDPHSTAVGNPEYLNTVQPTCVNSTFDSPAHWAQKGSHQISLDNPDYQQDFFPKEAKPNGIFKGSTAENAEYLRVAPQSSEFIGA

SMILES: C#Cc1cccc(Nc2nc(Nc3cc(C)ccc3F)nc3cc(OC)c(OC)cc23)c1
- IC50 [1]: 4.5 µM
- inhibition [2]: Active

SMILES: C#Cc1cccc(Nc2nc(Cl)nc3cc(OC)c(OC)cc23)c1
- IC50 [3]: > 8 µM

SMILES: C#Cc1cccc(Nc2nc(Nc3cccc(Oc4ccc(C#N)cc4)c3)nc3cc(OC)c(OC)cc23)c1
- IC50 [1]: 3.9 µM
- inhibition [2]: Active

SMILES: COc1cc2nc(Cl)nc(Nc3cc(C)ccc3F)c2cc1OC
- IC50 [4]: > 40 µM

SMILES: Clc1cccc(Nc2ccnc(Cl)n2)c1
- inhibition [2]: inactive
- IC50 [4]: > 40 µM

SMILES: COc1cc2nc(Cl)nc(Nc3cccc(Cl)c3)c2cc1OC
- IC50 [4]: 16.5 µM

SMILES: C#Cc1cccc(Nc2nc(Nc3ccc(Oc4ccccc4)cc3)nc3cc(OC)c(OC)cc23)c1
- inhibition [5]: Active
- IC50 [1]: 2.8 µM
- Activity [6]: Dose-dependent effect
- inhibition [2]: Active
- inhibition [7]: inactive
- Activity [8]: Active
- Activity [9]: Active
- inhibition [10]: Active
- inhibition [11]: inactive
- inhibition [12]: Dose-dependent effect
- Activity [13]: Active

SMILES: Clc1nccc(NCc2ccccc2)n1
- inhibition [2]: inactive
- IC50 [4]: > 40 µM

SMILES: C#Cc1cccc(Nc2nc(Nc3ccc(Cl)c(C(F)(F)F)c3)nc3cc(OC)c(OC)cc23)c1
- IC50 [1]: 6.8 µM
- inhibition [2]: Active

SMILES: C#Cc1cccc(Nc2nc(Nc3ccc(Oc4ccc(C#N)cc4)cc3)nc3cc(OC)c(OC)cc23)c1
- IC50 [1]: 14.5 µM
- inhibition [2]: Active

SMILES: C#Cc1cccc(N(C)c2nc(Cl)nc3cc(OC)c(OC)cc23)c1
- IC50 [4]: 12.3 µM

SMILES: C#Cc1cccc(Nc2ccnc(Cl)n2)c1
- inhibition [2]: inactive
- IC50 [4]: > 40 µM

SMILES: C#Cc1cccc(Nc2nc(Nc3cccc(Cl)c3)nc3cc(OC)c(OC)cc23)c1
- IC50 [1]: 7.1 µM
- inhibition [2]: Active

SMILES: C#Cc1cccc(Nc2ccnc(Nc3cccc(C#C)c3)n2)c1
- inhibition [2]: Active
- IC50 [4]: 3.7 µM

SMILES: COc1cc2nc(Cl)nc(Nc3ccc(Cl)c(C(F)(F)F)c3)c2cc1OC
- IC50 [4]: 8.8 µM

SMILES: COc1cc2nc(Cl)nc(NCc3ccccc3)c2cc1OC
- IC50 [4]: 19.8 µM

SMILES: COc1cc2nc(Cl)nc(Nc3ccc(Oc4ccccc4)cc3)c2cc1OC
- IC50 [4]: 15.3 µM

SMILES: COc1cc2nc(Cl)nc(Nc3cccc(Oc4ccc(C#N)cc4)c3)c2cc1OC
- IC50 [4]: > 40 µM

SMILES: C#Cc1cccc(Nc2nc(NCc3ccccc3)nc3cc(OC)c(OC)cc23)c1
- inhibition [5]: Active
- IC50 [1]: 2.8 µM
- inhibition [2]: Active
- inhibition [7]: inactive
- Activity [8]: Active
- Activity [9]: Active
- inhibition [10]: Active
- Activity [13]: Active

SMILES: Clc1nccc(Nc2ccc(Oc3ccccc3)cc2)n1
- inhibition [2]: inactive
- IC50 [4]: > 40 µM

SMILES: FC(F)(F)c1cc(Nc2ccnc(Nc3ccc(Cl)c(C(F)(F)F)c3)n2)ccc1Cl
- inhibition [2]: Active
- IC50 [4]: 13.8 µM

SMILES: FC(F)(F)c1cc(Nc2ccnc(Cl)n2)ccc1Cl
- inhibition [2]: inactive
- IC50 [4]: > 40 µM

SMILES: COc1cc2nc(Cl)nc(Nc3cccc(O)c3)c2cc1OC
- inhibition [5]: inactive
- inhibition [10]: inactive
- IC50 [4]: > 40 µM
- Activity [13]: inactive

SMILES: COc1cc2nc(Cl)nc(Nc3ccc(O)c(C)c3)c2cc1OC
- IC50 [4]: > 40 µM
